In ChEMBL document CHEMBL4334454, “Alkaloids Purified from Aristotelia chilensis Inhibit the Human α3β4 Nicotinic Acetylcholine Receptor with Higher Potencies Compared with the Human α4β2 and α7 Subtypes” (J Nat Prod, 2019):
The source made the active and inactive calls. The rule behind the calls is not given here.

Experiments:
Format in all cases: cell-based
[1] = biological target: T1, Neuronal acetylcholine receptor; alpha4/beta2 (Homo sapiens, UniProt P17787+P43681); experiment: Agonist activity at human AChR alpha4beta2 transfected in human HEK293 cells assessed as increase in calcium influx incubated for 1 hr by fluo-4 dye based assay
T1 sequence (P17787 whole entry): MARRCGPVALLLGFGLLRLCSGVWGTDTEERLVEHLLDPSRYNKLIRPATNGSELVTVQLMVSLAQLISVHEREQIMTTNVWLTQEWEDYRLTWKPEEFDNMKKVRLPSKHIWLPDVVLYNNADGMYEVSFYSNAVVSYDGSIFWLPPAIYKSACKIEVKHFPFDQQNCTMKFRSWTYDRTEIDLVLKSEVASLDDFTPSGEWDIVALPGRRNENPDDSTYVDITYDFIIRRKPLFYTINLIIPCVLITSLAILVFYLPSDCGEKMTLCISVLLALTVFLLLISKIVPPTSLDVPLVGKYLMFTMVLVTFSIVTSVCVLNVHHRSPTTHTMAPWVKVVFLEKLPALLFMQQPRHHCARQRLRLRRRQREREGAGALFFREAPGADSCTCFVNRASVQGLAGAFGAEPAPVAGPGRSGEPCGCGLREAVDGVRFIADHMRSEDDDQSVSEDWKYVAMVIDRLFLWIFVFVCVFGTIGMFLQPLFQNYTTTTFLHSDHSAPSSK
T1 sequence (P43681 whole entry): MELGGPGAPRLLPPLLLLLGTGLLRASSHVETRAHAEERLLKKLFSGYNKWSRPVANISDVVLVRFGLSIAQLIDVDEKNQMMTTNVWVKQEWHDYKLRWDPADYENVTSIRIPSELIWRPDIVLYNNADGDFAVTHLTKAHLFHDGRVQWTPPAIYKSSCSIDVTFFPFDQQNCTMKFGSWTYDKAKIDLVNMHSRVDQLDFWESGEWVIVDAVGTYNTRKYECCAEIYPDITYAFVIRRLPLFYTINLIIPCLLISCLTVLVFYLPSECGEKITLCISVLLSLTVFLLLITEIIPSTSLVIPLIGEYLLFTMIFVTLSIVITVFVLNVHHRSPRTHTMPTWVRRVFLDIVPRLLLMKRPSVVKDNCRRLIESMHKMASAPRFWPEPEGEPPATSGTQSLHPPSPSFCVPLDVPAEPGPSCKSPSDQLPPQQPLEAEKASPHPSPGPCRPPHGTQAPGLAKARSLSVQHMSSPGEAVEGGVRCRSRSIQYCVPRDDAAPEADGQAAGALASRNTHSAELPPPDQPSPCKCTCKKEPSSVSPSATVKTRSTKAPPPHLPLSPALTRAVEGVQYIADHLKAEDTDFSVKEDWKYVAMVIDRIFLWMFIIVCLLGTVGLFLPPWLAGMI

[2] = biological target: T2, Neuronal acetylcholine receptor subunit alpha-7 (Homo sapiens, UniProt P36544); experiment: Agonist activity at human AChR alpha7 transfected in rat GH3 cells assessed as increase in calcium influx incubated for 1 hr by fluo-4 dye based assay
T2 sequence (P36544 whole entry): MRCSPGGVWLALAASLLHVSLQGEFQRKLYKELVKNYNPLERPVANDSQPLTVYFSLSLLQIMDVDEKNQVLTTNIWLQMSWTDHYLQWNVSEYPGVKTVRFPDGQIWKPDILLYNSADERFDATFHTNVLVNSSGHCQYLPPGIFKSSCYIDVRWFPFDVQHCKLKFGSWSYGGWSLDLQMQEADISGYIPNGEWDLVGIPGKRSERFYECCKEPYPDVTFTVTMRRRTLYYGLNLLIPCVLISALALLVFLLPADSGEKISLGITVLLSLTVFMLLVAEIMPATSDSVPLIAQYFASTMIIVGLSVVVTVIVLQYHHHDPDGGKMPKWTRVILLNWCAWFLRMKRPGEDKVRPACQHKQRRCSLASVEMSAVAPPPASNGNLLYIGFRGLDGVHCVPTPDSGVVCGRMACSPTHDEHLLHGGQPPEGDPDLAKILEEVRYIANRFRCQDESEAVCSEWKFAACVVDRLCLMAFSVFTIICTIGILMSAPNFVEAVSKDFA

[3] = biological target: T1, Neuronal acetylcholine receptor; alpha4/beta2; experiment: Antagonist activity at human AChR alpha4beta2 transfected in human HEK293 cells assessed as decrease in epibatidine-induced calcium influx incubated for 1 hr by fluo-4 dye based assay
In short: (§1)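 HEK293-hα3β4 or HEK293-hα4β2 cells were seeded 72 h ahead, kept in HBSS/1% FBS (pH 7.4) 16–24 h, and loaded with Fluo-4 plus 2.5 mM probenecid for 1 h at 37 °C. After washing, cells were pretreated 5 min with alkaloid at varied concentrations. 0.1 μM (±)-epibatidine was then added while fluorescence (488/510 nm) was recorded for 78 s. Responses were normalized to the maximal epibatidine response, mean ± SD (n = 3). IC50 and nH came from concentration–response curves.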

[4] = biological target: T2, Neuronal acetylcholine receptor subunit alpha-7; experiment: Antagonist activity at human AChR alpha7 transfected in rat GH3 cells assessed as decrease in epibatidine-induced calcium influx incubated for 1 hr by fluo-4 dye based assay
In short: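 GH3-hα7 cells were seeded 72 h ahead, kept in HBSS/1% FBS (pH 7.4) 16–24 h, and loaded with Fluo-4 plus 2.5 mM probenecid for 1 h at 37 °C. After washing, cells were pretreated 5 min with varied alkaloid concentrations. 1.0 μM (±)-epibatidine was then added while fluorescence (488/510 nm) was recorded for 78 s. Data were normalized to the maximal epibatidine response, mean ± SD (n = 3). IC50 and nH were fitted.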

[5] = biological target: T3, Neuronal acetylcholine receptor; alpha3/beta4 (Homo sapiens, UniProt P30926+P32297); experiment: Antagonist activity at human AChR alpha3beta4 transfected in human HEK293 cells assessed as decrease in epibatidine-induced calcium influx incubated for 1 hr by fluo-4 dye based assay
T3 sequence (P30926 whole entry): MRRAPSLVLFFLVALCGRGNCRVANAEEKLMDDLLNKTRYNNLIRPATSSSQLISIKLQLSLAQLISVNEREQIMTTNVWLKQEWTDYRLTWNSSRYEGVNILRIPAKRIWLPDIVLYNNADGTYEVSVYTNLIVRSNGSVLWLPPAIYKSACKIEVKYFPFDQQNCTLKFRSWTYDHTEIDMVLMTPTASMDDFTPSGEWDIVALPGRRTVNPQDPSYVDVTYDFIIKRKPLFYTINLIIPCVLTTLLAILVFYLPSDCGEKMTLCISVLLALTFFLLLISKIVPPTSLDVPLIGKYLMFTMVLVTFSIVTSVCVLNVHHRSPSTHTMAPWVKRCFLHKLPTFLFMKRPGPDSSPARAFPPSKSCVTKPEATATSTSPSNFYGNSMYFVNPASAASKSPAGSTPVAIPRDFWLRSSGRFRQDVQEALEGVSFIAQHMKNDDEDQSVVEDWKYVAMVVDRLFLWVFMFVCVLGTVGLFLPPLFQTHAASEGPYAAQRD
T3 sequence (P32297 whole entry): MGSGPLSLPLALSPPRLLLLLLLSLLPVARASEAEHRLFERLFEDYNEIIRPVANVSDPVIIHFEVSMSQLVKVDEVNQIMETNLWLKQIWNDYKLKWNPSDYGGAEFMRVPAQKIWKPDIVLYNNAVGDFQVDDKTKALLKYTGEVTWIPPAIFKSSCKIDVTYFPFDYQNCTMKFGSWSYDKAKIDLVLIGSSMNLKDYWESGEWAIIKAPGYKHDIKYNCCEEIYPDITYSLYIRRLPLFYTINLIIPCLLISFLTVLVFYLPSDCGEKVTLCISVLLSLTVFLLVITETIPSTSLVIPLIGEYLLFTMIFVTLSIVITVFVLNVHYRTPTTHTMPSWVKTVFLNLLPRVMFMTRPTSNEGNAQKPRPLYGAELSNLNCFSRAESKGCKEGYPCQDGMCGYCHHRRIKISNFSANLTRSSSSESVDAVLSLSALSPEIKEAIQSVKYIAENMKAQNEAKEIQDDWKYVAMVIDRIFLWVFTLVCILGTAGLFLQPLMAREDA

Homo sapiens [6] = species on record: Homo sapiens; experiment: Selectivity index, ratio of IC50 for human AChR alpha4beta2 transfected in human HEK293 cells to IC50 for human AChR alpha3beta4 transfected in human HEK293 cells
Homo sapiens [7] = species on record: Homo sapiens; experiment: Selectivity index, ratio of IC50 for human AChR alpha7 transfected in rat GH3 cells to IC50 for human AChR alpha3beta4 transfected in human HEK293 cells
[8] = biological target: T1, Neuronal acetylcholine receptor; alpha4/beta2; experiment: Antagonist activity at human AChR alpha4beta2 transfected in human HEK293 cells assessed as decrease in epibatidine-induced calcium influx at 10 to 100 uM incubated for 1 hr by fluo-4 dye based assay relative to control; in short: as §1
[9] = biological target: T2, Neuronal acetylcholine receptor subunit alpha-7; experiment: Antagonist activity at human AChR alpha7 transfected in […] cells assessed as decrease in epibatidine-induced calcium influx at 10 to 100 uM incubated for 1 hr by fluo-4 dye based assay relative to control
[10] = biological target: T3, Neuronal acetylcholine receptor; alpha3/beta4; experiment: Antagonist activity at human AChR alpha3beta4 transfected in human HEK293 cells assessed as decrease in epibatidine-induced calcium influx at 100 uM incubated for 1 hr by fluo-4 dye based assay relative to control; in short: as §1

CC1=CC[C@@H]2C[C@H]1[C@@H](c1ccnc3ccccc13)NC2(C)C
Activity [1]: inactive
Activity [2]: inactive
IC50 [3]: 6.7 µM
IC50 ([4]; read-out: IC50): 45.3 µM

CC1(C)N[C@@H]2Cc3c([nH]c4ccccc34)[C@]3(C)CC[C@H]1C[C@H]23
Activity [1]: inactive
Activity [2]: inactive
IC50 [5]: 0.4 µM
IC50 [3]: 3.4 µM
IC50 ([4]; read-out: IC50): 27 µM
Ratio IC50 (Homo sapiens [6]): 8.4
Ratio IC50 (Homo sapiens [7]): 67.5
inhibition [8]: 100%
inhibition [9]: 100%

CC1(C)[C@@H]2C[C@@H]3[C@H]4C[C@@]5(Nc6ccccc6[C@@H]5N41)[C@]3(C)CC2=O
Activity [1]: inactive
Activity [2]: inactive
IC50 [5]: 167 µM
IC50 [3]: 145 µM
IC50 ([4]; gh3): Not Active
inhibition [10]: 40%
inhibition [8]: inactive
inhibition [9]: inactive

Clc1ccc(C2C[C@@H]3CC[C@H]2N3)cn1 (mixture of isomers)
Activity [1]: Active
Activity [2]: Active
